Laboratory results taken from ChEMBL document CHEMBL1926569, “Novel (E)-1-(4-methyl-2-(alkylamino)thiazol-5-yl)-3-arylprop-2-en-1-ones as potent antimicrobial agents” (2011).

Tests used:
Staphylococcus aureus [1] = experiment: Antibacterial activity against Staphylococcus aureus ATCC 6538 after 24 hrs by microdilution method; assay type: functional; details: ATCC 6538, 24 h
How it was run: (§1)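 Broth microdilution in 96-well plates. Bacterial suspensions were adjusted in sterile saline to 1.0 × 10⁵ CFU/ml, prepared daily and kept at 4 °C. Compound was added to LB broth with 1.0 × 10⁴ CFU per well and shaken at 160 rpm for 24 h at […] (so in the source). MIC is the lowest concentration with no visible growth under a binocular microscope. OD655 was also read. Duplicate, repeated three times.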

Bacillus cereus [2] = experiment: Antibacterial activity against clinical isolate of Bacillus cereus after 24 hrs by microdilution method; assay type: functional; how it was run: as §1
Micrococcus flavus [3] = experiment: Antibacterial activity against Micrococcus flavus ATCC 10240 after 24 hrs by microdilution method; assay type: functional; details: ATCC 10240, 24 h; how it was run: as §1
Listeria monocytogenes [4] = experiment: Antibacterial activity against Listeria monocytogenes NCTC 7973 after 24 hrs by microdilution method; assay type: functional; details: NCTC 7973, 24 h; how it was run: as §1
Pseudomonas aeruginosa [5] = experiment: Antibacterial activity against Pseudomonas aeruginosa ATCC 27853 after 24 hrs by microdilution method; assay type: functional; details: ATCC 27853, 24 h; how it was run: as §1
Salmonella typhimurium [6] = experiment: Antibacterial activity against Salmonella Typhimurium ATCC 13311 after 24 hrs by microdilution method; assay type: functional, Salmonella enterica subsp. enterica serovar Typhimurium; details: Salmonella enterica, ATCC 13311, 24 h; how it was run: as §1
Escherichia coli [7] = experiment: Antibacterial activity against Escherichia coli ATCC 35210 after 24 hrs by microdilution method; assay type: functional; details: ATCC 35210, 24 h; how it was run: as §1
Enterococcus faecalis [8] = experiment: Antibacterial activity against Enterococcus faecalis isolated from human after 24 hrs by microdilution method; assay type: functional; how it was run: as §1
Staphylococcus aureus [9] = experiment: Antibacterial activity against Staphylococcus aureus ATCC 6538 incubated for 24 hrs followed by serial sub-cultivation for 24 hrs by microdilution method; assay type: functional; details: ATCC 6538, 24 h
How it was run: (§2)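 MBC: after the 24 h LB broth microdilution (1.0 × 10⁴ CFU per well, 160 rpm), wells were serially sub-cultured into fresh broth plates and incubated a further 24 h. MBC is the lowest concentration with no visible growth, taken as 99.5% killing of the original inoculum. Duplicate, repeated three times.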

Bacillus cereus [10] = experiment: Antibacterial activity against clinical isolate of Bacillus cereus incubated for 24 hrs followed by serial sub-cultivation for 24 hrs by microdilution; assay type: functional; how it was run: as §2
Micrococcus flavus [11] = experiment: Antibacterial activity against Micrococcus flavus ATCC 10240 incubated for 24 hrs followed by serial sub-cultivation for 24 hrs by microdilution; assay type: functional; details: ATCC 10240, 24 h; how it was run: as §2
Listeria monocytogenes [12] = experiment: Antibacterial activity against Listeria monocytogenes NCTC 7973 incubated for 24 hrs followed by serial sub-cultivation for 24 hrs by microdilution; assay type: functional; details: NCTC 7973, 24 h; how it was run: as §2
Pseudomonas aeruginosa [13] = experiment: Antibacterial activity against Pseudomonas aeruginosa ATCC 27853 incubated for 24 hrs followed by serial sub-cultivation for 24 hrs by microdilution; assay type: functional; details: ATCC 27853, 24 h; how it was run: as §2
Salmonella typhimurium [14] = experiment: Antibacterial activity against Salmonella Typhimurium ATCC 13311 incubated for 24 hrs followed by serial sub-cultivation for 24 hrs by microdilution; assay type: functional, Salmonella enterica subsp. enterica serovar Typhimurium; details: Salmonella enterica, ATCC 13311, 24 h; how it was run: as §2
Escherichia coli [15] = experiment: Antibacterial activity against Escherichia coli ATCC 35210 incubated for 24 hrs followed by serial sub-cultivation for 24 hrs by microdilution; assay type: functional; details: ATCC 35210, 24 h; how it was run: as §2
Enterococcus faecalis [16] = experiment: Antibacterial activity against Enterococcus faecalis isolated from human incubated for 24 hrs followed by serial sub-cultivation for 24 hrs by microdilution; assay type: functional; how it was run: as §2
Aspergillus ochraceus [17] = experiment: Antifungal activity against Aspergillus ochraceus ATCC 12066 after 72 hrs by serial dilution technique; assay type: functional; details: ATCC 12066, 72 h
How it was run: (§3)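 Modified microdilution in 96-well plates. Fungi were kept on malt agar at 4 °C. Spores were washed off in sterile 0.85% saline with 0.1% Tween 80. Compounds were dissolved at 1 mg/ml in 5% DMSO with 0.1% Tween 80 and added to malt broth with inoculum. Plates were shaken at 160 rpm for 72 h at 28 °C. Duplicate, repeated three times.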

Aspergillus niger [18] = experiment: Antifungal activity against Aspergillus niger ATCC 6275 after 72 hrs by serial dilution technique; assay type: functional; details: ATCC 6275, 72 h; how it was run: as §3
Aspergillus flavus [19] = experiment: Antifungal activity against Aspergillus flavus ATCC 9643 after 72 hrs by serial dilution technique; assay type: functional; details: ATCC 9643, 72 h; how it was run: as §3
Talaromyces funiculosus [20] = experiment: Antifungal activity against Penicillium funiculosum ATCC 36839 after 72 hrs by serial dilution technique; assay type: functional; details: ATCC 36839, 72 h; how it was run: as §3
Penicillium ochrochloron [21] = experiment: Antifungal activity against Penicillium ochrochloron ATCC 9112 after 72 hrs by serial dilution technique; assay type: functional; details: ATCC 9112, 72 h; how it was run: as §3
Trichoderma viride [22] = experiment: Antifungal activity against Trichoderma viride IAM 5061 after 72 hrs by serial dilution technique; assay type: functional; details: IAM 5061, 72 h; how it was run: as §3
Candida albicans [23] = experiment: Antifungal activity against Candida albicans isolated from human after 72 hrs by serial dilution technique; assay type: functional; how it was run: as §3
Aspergillus ochraceus [24] = experiment: Antifungal activity against Aspergillus ochraceus ATCC 12066 incubated for 72 hrs followed by serial sub-cultivation for 72 hrs by serial dilution technique; assay type: functional; details: ATCC 12066, 72 h
How it was run: (§4)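 MFC: material from 72 h malt broth microdilution wells was serially sub-cultured into fresh broth plates and incubated a further 72 h at 28 °C. Fungicidal concentration is taken from growth after sub-culture. Duplicate, repeated three times.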

Aspergillus fumigatus [25] = experiment: Antifungal activity against Aspergillus fumigatus isolated from human incubated for 72 hrs followed by serial sub-cultivation for 72 hrs by serial dilution technique; assay type: functional; how it was run: as §4
Aspergillus niger [26] = experiment: Antifungal activity against Aspergillus niger ATCC 6275 incubated for 72 hrs followed by serial sub-cultivation for 72 hrs by serial dilution technique; assay type: functional; details: ATCC 6275, 72 h; how it was run: as §4
Aspergillus flavus [27] = experiment: Antifungal activity against Aspergillus flavus ATCC 9643 incubated for 72 hrs followed by serial sub-cultivation for 72 hrs by serial dilution technique; assay type: functional; details: ATCC 9643, 72 h; how it was run: as §4
Talaromyces funiculosus [28] = experiment: Antifungal activity against Penicillium funiculosum ATCC 36839 incubated for 72 hrs followed by serial sub-cultivation for 72 hrs by serial dilution technique; assay type: functional; details: ATCC 36839, 72 h; how it was run: as §4
Penicillium ochrochloron [29] = experiment: Antifungal activity against Penicillium ochrochloron ATCC 9112 incubated for 72 hrs followed by serial sub-cultivation for 72 hrs by serial dilution technique; assay type: functional; details: ATCC 9112, 72 h; how it was run: as §4
Trichoderma viride [30] = experiment: Antifungal activity against Trichoderma viride IAM 5061 incubated for 72 hrs followed by serial sub-cultivation for 72 hrs by serial dilution technique; assay type: functional; details: IAM 5061, 72 h; how it was run: as §4
Candida albicans [31] = experiment: Antifungal activity against Candida albicans isolated from human incubated for 72 hrs followed by serial sub-cultivation for 72 hrs by serial dilution technique; assay type: functional; how it was run: as §4
Pseudomonas aeruginosa [32] = experiment: Ratio of ampicillin MIC to compound MIC for Pseudomonas aeruginosa ATCC 27853; assay type: functional
Aspergillus ochraceus [33] = experiment: Ratio of bifonazole to compound for Aspergillus ochraceus ATCC 12066; assay type: functional
Aspergillus niger [34] = experiment: Ratio of bifonazole to compound for Aspergillus niger ATCC 6275; assay type: functional
Talaromyces funiculosus [35] = experiment: Ratio of bifonazole to compound for Penicillium funiculosum ATCC 36839; assay type: functional
Penicillium ochrochloron [36] = experiment: Ratio of bifonazole to compound for Penicillium ochrochloron ATCC 9112; assay type: functional
Trichoderma viride [37] = experiment: Ratio of bifonazole to compound for Trichoderma viride IAM 5061; assay type: functional
Candida albicans [38] = experiment: Ratio of bifonazole to compound for Candida albicans isolated from human; assay type: functional
Aspergillus ochraceus [39] = experiment: Ratio of ketoconazole to compound for Aspergillus ochraceus ATCC 12066; assay type: functional
Aspergillus fumigatus [40] = experiment: Ratio of ketoconazole to compound for Aspergillus fumigatus isolated from human; assay type: functional
Penicillium ochrochloron [41] = experiment: Ratio of ketoconazole to compound for Penicillium ochrochloron ATCC 9112; assay type: functional
Candida albicans [42] = experiment: Ratio of ketoconazole to compound for Candida albicans isolated from human; assay type: functional
Aspergillus ochraceus [43] = experiment: Antifungal activity against Aspergillus ochraceus after 72 hrs by serial dilution technique

CCNc1nc(C)c(C(=O)/C=C/c2cccc([N+](=O)[O-])c2)s1
47.3 µM: MIC (Bacillus cereus [2]) | MIC (Salmonella typhimurium [6]) | MIC (Enterococcus faecalis [8]) | MIC (Trichoderma viride [22])
78.8 µM: MFC (Aspergillus ochraceus [24]) | MFC (Aspergillus fumigatus [25]) | MFC (Aspergillus niger [26]) | MFC (Aspergillus flavus [27]) | MFC (Penicillium ochrochloron [29])
94.6 µM: MIC (Staphylococcus aureus [1]) | MIC (Listeria monocytogenes [4]) | MBC (Staphylococcus aureus [9]) | MBC (Micrococcus flavus [11]) | MBC (Listeria monocytogenes [12])
63.1 µM: MIC (Micrococcus flavus [3]) | MIC (Escherichia coli [7]) | MBC (Bacillus cereus [10]) | MBC (Salmonella typhimurium [14]) | MBC (Enterococcus faecalis [16]) | MIC (Aspergillus ochraceus [17]) | MIC (Aspergillus niger [18]) | MIC (Aspergillus flavus [19]) | MIC (Penicillium ochrochloron [21]) | MFC (Talaromyces funiculosus [28]) | MFC (Trichoderma viride [30]) | MFC (Candida albicans [31]) | MIC (Aspergillus ochraceus [43])
10: Ratio (Pseudomonas aeruginosa [32]) | Ratio (Aspergillus ochraceus [33]) | Ratio (Aspergillus niger [34]) | Ratio (Talaromyces funiculosus [35]) | Ratio (Penicillium ochrochloron [36]) | Ratio (Trichoderma viride [37]) | Ratio (Candida albicans [38]) | Ratio (Aspergillus ochraceus [39]) | Ratio (Aspergillus fumigatus [40]) | Ratio (Penicillium ochrochloron [41]) | Ratio (Candida albicans [42])
31.5 µM: MIC (Talaromyces funiculosus [20]) | MIC (Candida albicans [23])
78.9 µM: MIC (Pseudomonas aeruginosa [5]) | MBC (Pseudomonas aeruginosa [13]) | MBC (Escherichia coli [15])

CC(=O)N1CCN(c2ccc(OCC3COC(Cn4ccnc4)(c4ccc(Cl)cc4Cl)O3)cc2)CC1 (stereo not given) [KETOCONAZOLE]
380 µM: MIC (Aspergillus ochraceus [17]) | MIC (Aspergillus niger [18]) | MIC (Talaromyces funiculosus [20]) | MIC (Candida albicans [23]) | MIC (Aspergillus ochraceus [43])
950 µM: MFC (Aspergillus ochraceus [24]) | MFC (Aspergillus fumigatus [25]) | MFC (Aspergillus niger [26]) | MFC (Talaromyces funiculosus [28]) | MFC (Candida albicans [31])
2850 µM: MIC (Aspergillus flavus [19])
4750 µM: MIC (Trichoderma viride [22])
3800 µM: MIC (Penicillium ochrochloron [21]) | MFC (Aspergillus flavus [27]) | MFC (Penicillium ochrochloron [29])
5700 µM: MFC (Trichoderma viride [30])

CN[C@@H]1[C@H](O[C@H]2[C@H](O[C@H]3[C@H](O)[C@@H](O)[C@H](N=C(N)N)[C@@H](O)[C@@H]3N=C(N)N)O[C@@H](C)[C@]2(O)C=O)O[C@@H](CO)[C@H](O)[C@H]1O [STREPTOMYCIN]
43 µM: MIC (Bacillus cereus [2]) | MIC (Enterococcus faecalis [8])
86 µM: MIC (Micrococcus flavus [3]) | MBC (Bacillus cereus [10]) | MBC (Enterococcus faecalis [16])
344 µM: MBC (Staphylococcus aureus [9]) | MBC (Pseudomonas aeruginosa [13]) | MBC (Salmonella typhimurium [14]) | MBC (Escherichia coli [15])
172 µM: MIC (Staphylococcus aureus [1]) | MIC (Pseudomonas aeruginosa [5]) | MIC (Salmonella typhimurium [6]) | MIC (Escherichia coli [7]) | MBC (Micrococcus flavus [11])
516 µM: MBC (Listeria monocytogenes [12])
258 µM: MIC (Listeria monocytogenes [4])
